Legend:
Type in all cases: functional
Conditions in all cases: read-out: Activity
SR = assay: Growth inhibition of human SR cells assessed as cell growth at 10 uM incubated for 48 hrs by sulforhodamine B assay relative to control
Method in brief: (§1)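 Run by the NCI Developmental Therapeutics Program as part of its 60-line human tumour panel. Each compound tested at a single 10 µM dose. Growth expressed as % relative to untreated control cells (100%).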

OVCAR-5 = assay: Growth inhibition of human OVCAR-5 cells assessed as cell growth at 10 uM incubated for 48 hrs by sulforhodamine B assay relative to control; method in brief: as §1
SW-620 = assay: Growth inhibition of human SW-620 cells assessed as cell growth at 10 uM incubated for 48 hrs by sulforhodamine B assay relative to control; method in brief: as §1
SF-295 = assay: Growth inhibition of human SF-295 cells assessed as cell growth at 10 uM incubated for 48 hrs by sulforhodamine B assay relative to control; method in brief: as §1
LOX IMVI = assay: Growth inhibition of human LOX IMVI cells assessed as cell growth at 10 uM incubated for 48 hrs by sulforhodamine B assay relative to control
Method in brief: (§2)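 Submitted to the NCI Developmental Therapeutics Program for the NCI60 human tumour cell line panel. First screen at a single 10 µM concentration. Read-out is growth relative to untreated control cells set at 100%.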

OVCAR-4 = assay: Growth inhibition of human OVCAR-4 cells assessed as cell growth at 10 uM incubated for 48 hrs by sulforhodamine B assay relative to control; method in brief: as §1
NCI/ADR-RES = assay: Growth inhibition of human NCI/ADR-RES cells assessed as cell growth at 10 uM incubated for 48 hrs by sulforhodamine B assay relative to control; method in brief: as §2
HCC 2998 = assay: Growth inhibition of human HCC 2998 cells assessed as cell growth at 10 uM incubated for 48 hrs by sulforhodamine B assay relative to control
Method in brief: (§3)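 NCI Developmental Therapeutics Program NCI60 panel. Compounds that were active in the 10 µM one-dose screen went on to dose–response testing. Growth at each concentration is expressed relative to untreated control (100%). GI50 (concentration giving 50% of maximal inhibition of proliferation) and TGI (concentration giving total growth inhibition) were derived from the curves.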

MOLT-4 = assay: Growth inhibition of human MOLT-4 cells assessed as cell growth at 10 uM incubated for 48 hrs by sulforhodamine B assay relative to control; method in brief: as §2
OVCAR-3 = assay: Growth inhibition of human OVCAR-3 cells assessed as cell growth at 10 uM incubated for 48 hrs by sulforhodamine B assay relative to control; method in brief: as §1
MDA-MB-435 = assay: Growth inhibition of human MDA-MB-435 cells assessed as cell growth at 10 uM incubated for 48 hrs by sulforhodamine B assay relative to control; method in brief: as §2
RPMI-8226 = assay: Growth inhibition of human RPMI-8226 cells assessed as cell growth at 10 uM incubated for 48 hrs by sulforhodamine B assay relative to control; method in brief: as §1
HCT-116 = assay: Growth inhibition of human HCT-116 cells assessed as cell growth at 10 uM incubated for 48 hrs by sulforhodamine B assay relative to control; method in brief: as §2
UO-31 = assay: Growth inhibition of human UO-31 cells assessed as cell growth at 10 uM incubated for 48 hrs by sulforhodamine B assay relative to control; method in brief: as §1
DU-145 = assay: Growth inhibition of human DU-145 cells assessed as cell growth at 10 uM incubated for 48 hrs by sulforhodamine B assay relative to control; method in brief: as §3
T47D = assay: Growth inhibition of human T47D cells assessed as cell growth at 10 uM incubated for 48 hrs by sulforhodamine B assay relative to control; method in brief: as §1
NCI-H226 = assay: Growth inhibition of human NCI-H226 cells assessed as cell growth at 10 uM incubated for 48 hrs by sulforhodamine B assay relative to control; method in brief: as §2
MCF7 = assay: Growth inhibition of human MCF7 cells assessed as cell growth at 10 uM incubated for 48 hrs by sulforhodamine B assay relative to control; method in brief: as §2
SK-MEL-5 = assay: Growth inhibition of human SK-MEL-5 cells assessed as cell growth at 10 uM incubated for 48 hrs by sulforhodamine B assay relative to control; method in brief: as §1
PC-3 = assay: Growth inhibition of human PC-3 cells assessed as cell growth at 10 uM incubated for 48 hrs by sulforhodamine B assay relative to control; method in brief: as §1
786-0 = assay: Growth inhibition of human 786-0 cells assessed as cell growth at 10 uM incubated for 48 hrs by sulforhodamine B assay relative to control; method in brief: as §3
HL-60(TB) = assay: Growth inhibition of human HL-60(TB) cells assessed as cell growth at 10 uM incubated for 48 hrs by sulforhodamine B assay relative to control
Method in brief: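 Screened by the NCI Developmental Therapeutics Program on its panel of 60 human tumour cell lines. Compounds were first tested at a single 10 µM dose, and compounds active there went to dose-response curves. Growth is expressed relative to untreated control (100%). GI50 (50% of maximal proliferation inhibition) and TGI (total growth inhibition) were derived from the dose-response data.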

NCI-H460 = assay: Growth inhibition of human NCI-H460 cells assessed as cell growth at 10 uM incubated for 48 hrs by sulforhodamine B assay relative to control; method in brief: as §2
Hs-578T = assay: Growth inhibition of human Hs-578T cells assessed as cell growth at 10 uM incubated for 48 hrs by sulforhodamine B assay relative to control; method in brief: as §2
SK-MEL-28 = assay: Growth inhibition of human SK-MEL-28 cells assessed as cell growth at 10 uM incubated for 48 hrs by sulforhodamine B assay relative to control; method in brief: as §1
NCI-H322M = assay: Growth inhibition of human NCI-H322M cells assessed as cell growth at 10 uM incubated for 48 hrs by sulforhodamine B assay relative to control; method in brief: as §2
SN12C = assay: Growth inhibition of human SN12C cells assessed as cell growth at 10 uM incubated for 48 hrs by sulforhodamine B assay relative to control; method in brief: as §1
ACHN = assay: Growth inhibition of human ACHN cells assessed as cell growth at 10 uM incubated for 48 hrs by sulforhodamine B assay relative to control
Method in brief: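 NCI Developmental Therapeutics Program NCI60 human tumour cell line panel, one-dose primary screen with every compound at 10 µM. Growth is expressed as % of untreated control cells (100%).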

RXF 393 = assay: Growth inhibition of human RXF 393 cells assessed as cell growth at 10 uM incubated for 48 hrs by sulforhodamine B assay relative to control; method in brief: as §1
SF-539 = assay: Growth inhibition of human SF-539 cells assessed as cell growth at 10 uM incubated for 48 hrs by sulforhodamine B assay relative to control; method in brief: as §1
MDA-MB-468 = assay: Growth inhibition of human MDA-MB-468 cells assessed as cell growth at 10 uM incubated for 48 hrs by sulforhodamine B assay relative to control; method in brief: as §2
KM12 = assay: Growth inhibition of human KM12 cells assessed as cell growth at 10 uM incubated for 48 hrs by sulforhodamine B assay relative to control; method in brief: as §2

In the case of `CC(=O)c1ccc2c(N)c(C(=O)Nc3ccccc3)sc2n1`, the growth at 10 µM (SR) is reported as 86.5%, the growth at 10 µM (OVCAR-5) is reported as 113% and the growth at 10 µM (SW-620) is reported as 99.4%. The growth at 10 µM (SF-295) was 108%, the growth at 10 µM (LOX IMVI) was 105% and the growth at 10 µM (OVCAR-4) was 84.2%. The growth at 10 µM (NCI/ADR-RES) was 103%, the growth at 10 µM (HCC 2998) was 106% and the growth at 10 µM (MOLT-4) was 107%. For the same compound, the growth at 10 µM (OVCAR-3) was 119%, the growth at 10 µM (MDA-MB-435) was 106% and the growth at 10 µM (RPMI-8226) was 89%. It also gave a growth at 10 µM (HCT-116) of 108%, a growth at 10 µM (UO-31) of 103% and a growth at 10 µM (DU-145) of 107%. It also gave a growth at 10 µM (T47D) of 93.7%, a growth at 10 µM (NCI-H226) of 93.4% and a growth at 10 µM (MCF7) of 96.8%. The growth at 10 µM (SK-MEL-5) was 98.5%, the growth at 10 µM (PC-3) was 97.4% and the growth at 10 µM (786-0) was 97.9%. The growth at 10 µM (HL-60(TB)) was 108%, the growth at 10 µM (NCI-H460) was 101% and the growth at 10 µM (Hs-578T) was 106%. The growth at 10 µM (SK-MEL-28) was 108%, the growth at 10 µM (NCI-H322M) was 114% and the growth at 10 µM (SN12C) was 110%. It also gave a growth at 10 µM (ACHN) of 102%, a growth at 10 µM (RXF 393) of 100% and a growth at 10 µM (SF-539) of 97%. It also gave a growth at 10 µM (MDA-MB-468) of 87.4% and a growth at 10 µM (KM12) of 110%.

For `Nc1c(C(=O)N(c2ccccc2)c2ccccc2)sc2nc3c(cc12)C(=O)CCC3`, the growth at 10 µM (SR) was 55.6%, the growth at 10 µM (OVCAR-5) was 130% and the growth at 10 µM (SW-620) was 89.3%. For the same compound, the growth at 10 µM (SF-295) was 107%, the growth at 10 µM (LOX IMVI) was 94.3% and the growth at 10 µM (NCI/ADR-RES) was 101%. The growth at 10 µM (HCC 2998) was 116%, the growth at 10 µM (MOLT-4) was 102% and the growth at 10 µM (OVCAR-3) was 107%. The growth at 10 µM (MDA-MB-435) was 110%, the growth at 10 µM (RPMI-8226) was 94.8% and the growth at 10 µM (HCT-116) was 94.2%. The growth at 10 µM (UO-31) was 87%, the growth at 10 µM (DU-145) was 68.6% and the growth at 10 µM (T47D) was 99.5%. For the same compound, the growth at 10 µM (NCI-H226) was 104%, the growth at 10 µM (MCF7) was 99.6% and the growth at 10 µM (SK-MEL-5) was 102%. For the same compound, the growth at 10 µM (PC-3) was 103%, the growth at 10 µM (786-0) was 104% and the growth at 10 µM (HL-60(TB)) was 105%. It also gave a growth at 10 µM (NCI-H460) of 99.9%, a growth at 10 µM (Hs-578T) of 92.3% and a growth at 10 µM (SK-MEL-28) of 116%. For the same compound, the growth at 10 µM (NCI-H322M) was 102%, the growth at 10 µM (SN12C) was 101% and the growth at 10 µM (ACHN) was 110%. For the same compound, the growth at 10 µM (RXF 393) was 111%, the growth at 10 µM (SF-539) was 81.7% and the growth at 10 µM (MDA-MB-468) was 106%. The growth at 10 µM (KM12) was 79%.
